Test results: ChEMBL document CHEMBL1146621, “Antiplatelet activity of benzylisoquinoline derivatives oxidized by cerium(IV) ammonium nitrate” (Bioorg Med Chem Lett, 2003)

What was measured:
Assay type in all cases: functional
[1] = In vitro inhibition of Arachidonic acid (100 uM) induced platelet aggregatory activity.
[2] = In vitro inhibition of Collagen (10 ug/mL) induced platelet aggregatory activity
Procedure, shortened: (§1)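 Platelets were preincubated with test agent or vehicle (DMSO 0.5%) at 37 °C for 3 min before the inducer was added, and aggregation was then followed. Aspirin served as the positive control. IC50 values are reported as means ± SE (n=3).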

[3] = Percentage inhibition against platelet activating factor (2 ng/mL) induced platelet aggregatory activity
[4] = Percentage inhibition against thrombin induced platelet aggregatory activity; set-up: concentration or dose not given beside the values
[5] = Inhibitory concentration required against Arachidonic acid (100 uM) induced platelet aggregatory activity; procedure, shortened: as §1
[6] = In vitro inhibition of Collagen (10 ug/mL) induced platelet aggregatory activity.
[7] = Percentage inhibition against Platelet activating factor (2 ng/mL) induced platelet aggregatory activity

COc1cc2ccnc(C(=O)c3ccc(Br)cc3)c2cc1OC
Inhibition [1]: 22%
Inhibition [2]: 36%
Inhibition [3]: 44%
Inhibition [4]: 5%

COc1cc2ccnc(C(=O)c3ccccc3Cl)c2cc1OC
IC50 [5]: 77.1 µM
IC50 [6]: 52.1 µM
IC50 [7]: 82 µM
Inhibition [4]: 30%

COc1cc2c(cc1OC)C(C(=O)c1ccccc1OC)=NCC2
Inhibition [1]: 21%
Inhibition [2]: 18%
Inhibition [3]: 26%
Inhibition [4]: 8%

COc1cc2ccnc(Cc3ccccc3Br)c2cc1OC
Inhibition [1]: 46%
IC50 [6]: 99.2 µM
Inhibition [3]: 8%
Inhibition [4]: 7%

COc1cc2c(cc1OC)C(C(=O)c1ccc(Br)cc1)=NCC2
Inhibition [1]: 6%
Inhibition [2]: 20%
Inhibition [3]: 10%
Inhibition [4]: 4%

COc1cc2ccnc(Cc3ccc(Cl)cc3)c2cc1OC
IC50 [5]: 51.3 µM
IC50 [6]: 32.7 µM
Inhibition [3]: 26%
Inhibition [4]: 28%

COc1cc2ccnc(Cc3ccc(Br)cc3)c2cc1OC
IC50 [5]: 94 µM
IC50 [6]: 55.6 µM
Inhibition [3]: 8%
Inhibition [4]: 11%

COc1ccc(C(O)c2nccc3cc(OC)c(OC)cc23)cc1 (stereo unspecified)
Inhibition [1]: 44%
IC50 [6]: 58.9 µM
Inhibition [3]: 18%
Inhibition [4]: 9%

COc1cc2ccnc(C(=O)c3ccc(Cl)cc3)c2cc1OC
Inhibition [1]: 11%
IC50 [6]: 89.2 µM
Inhibition [4]: 9%

COc1cc2ccnc(C(=O)c3ccccc3Br)c2cc1OC
Inhibition [1]: 49%
IC50 [6]: 77.3 µM
Inhibition [3]: 25%
Inhibition [4]: 6%

COc1ccccc1Cc1nccc2cc(OC)c(OC)cc12
IC50 [5]: 66.2 µM
IC50 [6]: 51.2 µM
Inhibition [3]: 20%
Inhibition [4]: 8%

COc1ccc(C(=O)C2=NCCc3cc(OC)c(OC)cc32)cc1
Inhibition [1]: 19%
IC50 [6]: 87 µM
Inhibition [3]: 41%
Inhibition [4]: 10%

COc1cc2c(cc1OC)C(C(=O)c1cccc(Cl)c1)=NCC2
Inhibition [1]: 25%
Inhibition [2]: 35%
Inhibition [3]: 32%
Inhibition [4]: 3%

COc1ccc(C(=O)c2nccc3cc(OC)c(OC)cc23)cc1
Inhibition [1]: 20%
IC50 [6]: 97 µM
IC50 [7]: 64.7 µM
Inhibition [4]: 4%

COc1cccc(C(=O)c2nccc3cc(OC)c(OC)cc23)c1
IC50 [5]: 37.7 µM
IC50 [6]: 39.1 µM
IC50 [7]: 73 µM
Inhibition [4]: 46%

COc1cc2c(cc1OC)C(C(=O)c1ccc(Cl)cc1)=NCC2
Inhibition [1]: 48%
IC50 [6]: 66.1 µM
Inhibition [3]: 22%
Inhibition [4]: 18%

COc1ccc(Cc2nccc3cc(OC)c(OC)cc23)cc1
IC50 [5]: 59.2 µM
IC50 [6]: 36.7 µM
Inhibition [3]: 52%
Inhibition [4]: 26%

COc1cc2ccnc(C(=O)c3ccccc3OC)c2cc1OC
Inhibition [1]: 50%
Inhibition [2]: 39%
Inhibition [3]: 35%
Inhibition [4]: 1%

COc1cc2ccnc(Cc3cccc(Cl)c3)c2cc1OC
IC50 [5]: 90.2 µM
IC50 [6]: 73.6 µM
Inhibition [3]: 11%
Inhibition [4]: 18%

COc1cccc(Cc2nccc3cc(OC)c(OC)cc23)c1
Inhibition [1]: 39%
Inhibition [2]: 46%
Inhibition [3]: 12%
Inhibition [4]: 5%

COc1cccc(C(=O)C2=NCCc3cc(OC)c(OC)cc32)c1
Inhibition [1]: 48%
Inhibition [2]: 31%
Inhibition [3]: 15%
Inhibition [4]: 14%

COc1cc2c(cc1OC)C(C(=O)c1cccc(Br)c1)=NCC2
Inhibition [1]: 23%
IC50 [6]: 74.5 µM
IC50 [7]: 75.8 µM
Inhibition [4]: 4%

COc1cc2ccnc(Cc3cccc(Br)c3)c2cc1OC
IC50 [5]: 68.8 µM
IC50 [6]: 48.9 µM
Inhibition [3]: 23%
Inhibition [4]: 8%

COc1cc2ccnc(C(=O)c3cccc(Cl)c3)c2cc1OC
Inhibition [1]: 35%
IC50 [6]: 72.6 µM
Inhibition [3]: 47%
Inhibition [4]: 4%

COc1cc2ccnc(Cc3ccccc3Cl)c2cc1OC
Inhibition [1]: 34%
IC50 [6]: 72.3 µM
Inhibition [3]: 13%
Inhibition [4]: 8%

COc1cc2ccnc(C(=O)c3cccc(Br)c3)c2cc1OC
Inhibition [1]: 35%
IC50 [6]: 69 µM
IC50 [7]: 85 µM
Inhibition [4]: 5%

COc1cc2c(cc1OC)C(C(=O)c1ccccc1Cl)=NCC2
Inhibition [1]: 27%
IC50 [6]: 88.1 µM
Inhibition [3]: 20%
Inhibition [4]: 9%

CC(=O)Oc1ccccc1C(=O)O [ASPIRIN]
IC50 [5]: 34.6 µM
IC50 [6]: 34.9 µM
Inhibition [3]: 2%
Inhibition [4]: 81%
